# Test results from PMC3673019 (Biochemistry, 2012).
# Entries after “also recorded” stand apart in the source; their conditions may differ. Like-named read-outs stand apart in the source and are kept apart here.
# Legend:
# [1] = cited from earlier work
# [2] = target: T1, eEF-2K (Homo sapiens, UniProt O00418); assay type: biochemical
# [3] = test system: eEF-2K; conditions: cited from earlier work
# [4] = target: T1, eEF-2K; assay: Dose-response inhibition of Pep-S phosphorylation by NH125; assay type: biochemical; conditions: in the presence of 0.1% triton X-100
# [5] = target: T2, TRPM7 (Homo sapiens, UniProt Q96QT4); assay: Dose-response inhibition assay against TRPM7; assay type: biochemical; conditions: 25 nM TRPM7, 500 µM ATP (data not shown)
# T2 sequence (Q96QT4 1551-1830): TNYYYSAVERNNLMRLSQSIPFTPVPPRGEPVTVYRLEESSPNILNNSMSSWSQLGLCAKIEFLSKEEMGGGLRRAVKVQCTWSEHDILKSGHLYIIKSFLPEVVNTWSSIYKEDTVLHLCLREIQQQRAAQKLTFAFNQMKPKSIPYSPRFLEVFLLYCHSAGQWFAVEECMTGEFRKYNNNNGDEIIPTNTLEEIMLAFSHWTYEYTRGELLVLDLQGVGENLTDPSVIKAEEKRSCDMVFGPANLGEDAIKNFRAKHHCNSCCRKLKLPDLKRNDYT
# [6] = target: ERK2 (Homo sapiens, UniProt P28482); assay: Dose-response inhibition assay against ERK2; assay type: biochemical
# Chain of ERK2 (P28482 whole entry, species assumed): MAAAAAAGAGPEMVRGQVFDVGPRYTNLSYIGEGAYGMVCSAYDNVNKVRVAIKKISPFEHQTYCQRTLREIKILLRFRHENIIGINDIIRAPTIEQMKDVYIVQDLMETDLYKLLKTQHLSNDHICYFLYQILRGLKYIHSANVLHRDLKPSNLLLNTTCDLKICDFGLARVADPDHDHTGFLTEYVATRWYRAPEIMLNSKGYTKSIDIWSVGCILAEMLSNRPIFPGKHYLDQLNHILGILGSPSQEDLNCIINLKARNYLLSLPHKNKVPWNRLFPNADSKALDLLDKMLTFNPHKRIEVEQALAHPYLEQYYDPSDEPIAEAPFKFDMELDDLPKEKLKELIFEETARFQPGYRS
# How it was run: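 Radiometric kinase assay: 2 nM ERK2, 500 µM [γ-32P]-ATP, 20 µM Ets1 substrate, test compound 0–500 µM. IC50 and Hill coefficient came from a dose-response equation fit.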
# [7] = target: T1, eEF-2K; assay: Phosphorylation of wheat germ EF2 by eEF-2K in vitro; assay type: biochemical
# [8] = test system: MDA-MB-231 breast cancer cells; assay: Western blot of phospho-eEF2; assay type: cell-based; conditions: 4 µM NH125, 0–12 h
# [9] = test system: A549 lung cancer cells; assay: Western blot of phospho-eEF2; assay type: cell-based; conditions: 4 µM NH125, 0–12 h
# [10] = test system: HEK-293T cells; assay: Western blot of phospho-eEF2; assay type: cell-based; conditions: 4 µM NH125, 0–12 h
# [11] = test system: GST-eEF-2K; conditions: in vitro kinase assay; cited from earlier work
# [12] = test system: cancer cell lines; conditions: read-out: EC50, decrease of viability; a number of cancer cell lines; cited from earlier work
# [13] = test system: C6 glioma cells; conditions: 1 µM NH125, 12 hours; cited from earlier work
# [14] = test system: human microvascular endothelial cells (HMVECs); conditions: 200 nM NH125, 2 hour pre-incubation; cited from earlier work
# [15] = test system: eEF2 phosphorylation in the hippocampus; conditions: 5 mg/kg, 30 minutes, mice; cited from earlier work
# [16] = test system: H1299, PC3, HeLa, H460 and C6 cell lines; conditions: NH125 for 6 hours; cited from earlier work
# [17] = varied ATP 12.5–125 µM, fixed Pep-S 50 µM
# T1 sequence (O00418 whole entry): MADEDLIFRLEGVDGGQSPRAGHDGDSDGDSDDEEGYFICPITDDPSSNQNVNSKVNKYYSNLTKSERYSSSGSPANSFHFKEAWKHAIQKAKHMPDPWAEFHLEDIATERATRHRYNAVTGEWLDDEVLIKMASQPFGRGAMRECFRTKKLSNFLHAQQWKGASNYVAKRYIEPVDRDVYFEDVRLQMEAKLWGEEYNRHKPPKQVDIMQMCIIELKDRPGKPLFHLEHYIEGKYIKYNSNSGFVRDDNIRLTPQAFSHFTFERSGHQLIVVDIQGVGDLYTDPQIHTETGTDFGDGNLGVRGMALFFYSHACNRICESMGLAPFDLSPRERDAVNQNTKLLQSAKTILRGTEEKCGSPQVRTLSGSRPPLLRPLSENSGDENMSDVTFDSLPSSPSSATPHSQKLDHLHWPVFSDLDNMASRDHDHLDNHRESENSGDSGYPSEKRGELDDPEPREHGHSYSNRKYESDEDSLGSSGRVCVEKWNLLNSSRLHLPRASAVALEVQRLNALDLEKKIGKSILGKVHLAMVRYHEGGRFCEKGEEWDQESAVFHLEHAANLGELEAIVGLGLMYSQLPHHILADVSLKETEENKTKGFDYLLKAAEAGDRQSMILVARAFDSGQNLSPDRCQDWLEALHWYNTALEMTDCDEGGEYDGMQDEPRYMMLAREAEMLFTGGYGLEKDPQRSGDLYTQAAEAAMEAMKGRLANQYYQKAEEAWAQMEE
compound,measurement,setting,value
O=C1OC(c2cc(I)c(O)c(I)c2)(c2c(I)cc(O)cc2I)c2ccccc21 (stereo not shown) [tetraiodophenolphthalein],diameter of aggregates,[1],approximately 150 nm
"Nc1ncnc2c1ncn2[C@@H]1O[C@H](COP(=O)(O)OP(=O)(O)O)[C@@H](O)[C@H]1O [ADP, adenosine diphosphate]",Mechanism of inhibition,[2]; [17],Competitive ^d
same,Mechanism of inhibition,"[2]; varied Pep-S, fixed ATP 50 µM",Mixed ^g
"CC(=O)c1c(O)c(C)c(O)c(Cc2c(O)c3c(c(C(=O)/C=C/c4ccccc4)c2O)OC(C)(C)C=C3)c1O [Rottlerin, rottlerin]",kinase selectivity,[3],nonspecific inhibitor of multiple protein kinases
"CCCCCCCCCCCCCCCC[n+]1ccn(Cc2ccccc2)c1C.[I-] [NH125, 1-benzyl-3-cetyl-2-methylimidazolium iodide]",Hill coefficient,[4],1.0 ± 0.28
same,Hill coefficient,[5],1.6
same,IC50,[6],70 µM
same,Hill coefficient,"[6]; 2 nM ERK2, 500 µM ATP (data not shown)",3.6
same,effect on the rate of phosphorylation of wheat germ eEF2,"[7]; NH125 0–5 µM, 1 µM eEF2, 7.5 µM ATP, 10 nM eEF-2K",no detectable effect; also recorded: failed to inhibit
same,effect on phosphorylation of wheat germ eEF2,[7]; NH125 12.5 – 50 µM (Figure S3),inhibition is observed
same,levels of eEF-2K and eEF-2,[8],increase
same,phospho-eEF2 (Thr-56) level,[8]; versus DMSO,No sign of decrease; also recorded: increased; also recorded: no inhibition was observed; also recorded: did not inhibit
same,levels of eEF-2K and eEF-2,[9],increase
same,phospho-eEF2 (Thr-56) level,[9]; versus DMSO,No sign of decrease; also recorded: increased; also recorded: no inhibition was observed; also recorded: did not inhibit
same,levels of eEF-2K and eEF-2,[10],increase
same,phospho-eEF2 (Thr-56) level,[10]; versus DMSO,No sign of decrease; also recorded: increased; also recorded: no inhibition was observed; also recorded: did not inhibit
same,IC50,[11],0.06 µM
same,EC50,[12],1 to 5 µM
same,phosphorylation of eEF2,[13],strongly inhibits
same,resveratrol-induced eEF2 phosphorylation,[14],inhibition
same,eEF2 phosphorylation in the hippocampus,[15],observable decrease
same,phosphorylation of eEF-2,[16],induction; also recorded: induce phosphorylation
"Nc1ncnc2c1ncn2[C@@H]1O[C@H](COP(=O)(O)OP(=O)(O)OP(=O)(O)O)[C@@H](O)[C@H]1O [ATP, adenosine triphosphate]",Kd,[2],16.2 ± 6.9 µM
Ac-RKKYKFNEDAERRRFL-NH2 [Pep-I],Mechanism of inhibition,[2]; [17],Mixed ^g
same,Mechanism of inhibition,"[2]; varied Pep-S, fixed ATP 50 µM",Competitive ^d
